Drawing on ChEMBL document CHEMBL1145397, “Structure-activity relationships of a series of analogs of the endozepine octadecaneuropeptide (ODN(11)(-)(18)) on neurosteroid biosynthesis by hypothalamic explants” (2007), this text covers Activity for 22 compounds.

Activity calls are given as the source filed them. The rule behind the calls is not given here.

Test [1] concerns Hypothalamus. The experiment in a line: Effect on neurosteroid biosynthesis assessed as conversion of [3H]pregnenolone to 17-Hydroxypregnenolone in frog hyphalamic explats at 10 uM after 2 hrs relative to control. It counts as functional, Pelophylax lessonae. In a few lines: (§1)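 Frog hypothalamic explants, preincubated 15 min in HEPES/bicarbonate Ringer's (glucose, BSA, 95% O2/5% CO2, pH 7.4), then incubated 2 h at 24 °C with 10^-6 M [3H]pregnenolone in 4% propylene glycol, with or without peptide. Reaction stopped with trichloroacetic acid; steroids extracted in dichloromethane and resolved by RP-HPLC radioactivity profiles. Values are % of steroid formed without peptide, mean ± SEM of independent experiments.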

Test [2] concerns Hypothalamus. Briefly: Effect on neurosteroid biosynthesis assessed as conversion of [3H]pregnenolone to progesterone in frog hyphalamic explats at 10 uM after 2 hrs relative control. It counts as functional, Pelophylax lessonae. In a few lines: as §1
For test [3], the system named is Hypothalamus. Briefly: Effect on neurosteroid biosynthesis assessed as conversion of [3H]pregnenolone to progesterone in frog hyphalamic explats at 1 uM after 2 hrs relative control. It counts as functional, Pelophylax lessonae. The method in brief:
as §1

Test [4] concerns Hypothalamus. The experiment in a line: Effect on neurosteroid biosynthesis assessed as conversion of [3H]pregnenolone to 17-Hydroxypregnenolone in frog hyphalamic explats at 1 uM after 2 hrs relative to control. It counts as functional, Pelophylax lessonae. In a few lines: as §1
The test system of test [5] is Hypothalamus. Briefly: Effect on neurosteroid biosynthesis in frog hyphalamic explats at 1 uM after 2 hrs in presence of CBR antagonist flumazenil. It counts as functional, tissue-based. The following applies: Pelophylax lessonae. In a few lines: as §1

Regarding `CC(C)C[C@@H]1NC(=O)CNC(=O)[C@@H]2CCCN2C(=O)[C@H](CCCNC(=N)N)NC(=O)[C@H](CCCCN)NC(=O)[C@H](CC(C)C)NC(=O)[C@H](CC(=O)O)NC(=O)[C@@H](CC(C)C)NC1=O`, the results for the Activity in the test with Hypothalamus [1] and in the test on Hypothalamus [2] were 99.9% and 99.7%, respectively.

Take H-RPGLLDL-OH: the Activity worked out at 136.6% in the test with Hypothalamus [3] and 131.5% in the test with Hypothalamus [4].

For H-RPGLLD-OH, the values for the Activity in the test on Hypothalamus [3] and in the test with Hypothalamus [4] were 98.6% and 98.2%, respectively.

Regarding `CC(C)C[C@@H]1NC(=O)CNC(=O)[C@H]2CCCN2C(=O)[C@H](CCCNC(=N)N)NC(=O)[C@H](CCCCN)NC(=O)[C@H](CC(C)C)NC(=O)[C@H](CC(=O)O)NC(=O)[C@@H](CC(C)C)NC1=O`, in the test on Hypothalamus [5], the result was inactive.

For H-GLLDL-OH, the Activity with Hypothalamus [3] is reported as 116.5%; with Hypothalamus [4], 98.9%.

Turning to H-PGLLDL-OH, the Activity in the test on Hypothalamus [3] is recorded as 137%; in the test with Hypothalamus [4], 117.5%.

H-RPGLLALK-OH: the results for the Activity in the test on Hypothalamus [3] and in the test with Hypothalamus [4] were 100.4% and 103.6%, respectively.

On to H-RPGLLDLK-OH, for which the figures for the Activity with Hypothalamus [3] and with Hypothalamus [4] were 281.7% and 410.5%, respectively. The result in the test with Hypothalamus [5] was inactive.

For H-RPGLL-OH, the values for the Activity in the test with Hypothalamus [3] and with Hypothalamus [4] were 99.6% and 97.1%, respectively.

As for H-RPGLADLK-OH, the Activity turned out to be 108.5% with Hypothalamus [3] and 92.8% with Hypothalamus [4].

For the compound H-APGLLDLK-OH [APGLLDLK], the results for the Activity with Hypothalamus [3] and in the test on Hypothalamus [4] were 276.5% and 402.7%, respectively.

With “H-QATVGDVNTDRPGLLDLK-OH [QATVGDVNTDRPGLLDLK]”, the Activity in the test with Hypothalamus [3] is on record as 382.7%; in the test on Hypothalamus [4] it was 465.3%.

H-RPALLDLK-OH: the results for the Activity in the test with Hypothalamus [3] and in the test on Hypothalamus [4] were 99% and 126%, respectively.

For the compound H-GLLDLK-OH, the Activity turned out to be 266.6% with Hypothalamus [3] and 366.6% with Hypothalamus [4].

In the case of H-LLDLK-OH, the Activity in the test with Hypothalamus [3] was 103.8%; with Hypothalamus [4] it was 103.6%.

As for H-RAGLLDLK-OH, the Activity in the test on Hypothalamus [3] came out at 265.2%; in the test on Hypothalamus [4], 405%.

In the case of H-RPGALDLK-OH, the Activity is recorded as 104.7% in the test on Hypothalamus [3] and 97.1% in the test on Hypothalamus [4].

Consider H-RPGLLDAK-OH, for which the Activity in the test on Hypothalamus [3] worked out at 103.2%; in the test with Hypothalamus [4], 99.5%.

Take H-RPGLLDLA-OH: the values for the Activity with Hypothalamus [3] and with Hypothalamus [4] were 137% and 126%, respectively.

Turning to `CC(C)C[C@@H]1NC(=O)CNC(=O)[C@@H]2CCCN2C(=O)[C@H](CCCNC(=N)N)NC(=O)[C@H](CCCCN)NC(=O)[C@H](CC(C)C)NC(=O)[C@H](CC(=O)O)NC(=O)[C@H](CC(C)C)NC1=O`, the Activity with Hypothalamus [3] worked out at 271.9%; in the test on Hypothalamus [4], 246.9%.

For H-PGLLDLK-OH [PGLLDLK], the Activity came to 282.1% in the test with Hypothalamus [3] and 400.2% in the test with Hypothalamus [4].

On to H-PGLLD-OH, for which the values for the Activity in the test on Hypothalamus [3] and with Hypothalamus [4] were 101.4% and 101.3%, respectively.
